Data as given in ChEMBL document CHEMBL4715934, “Discovery of Imidazopyridines as Potent Inhibitors of Indoleamine 2,3-Dioxygenase 1 for Cancer Immunotherapy” (ACS Med Chem Lett, 2021).
pEC50, pIC50: −log10 of the molar value.

Tests used:
[1] = target: T1, Nuclear receptor subfamily 1 group I member 2 (Homo sapiens, UniProt O75469); experiment: Transactivation of PXR (unknown origin) assessed as CYP450 induction
T1 sequence (O75469 whole entry): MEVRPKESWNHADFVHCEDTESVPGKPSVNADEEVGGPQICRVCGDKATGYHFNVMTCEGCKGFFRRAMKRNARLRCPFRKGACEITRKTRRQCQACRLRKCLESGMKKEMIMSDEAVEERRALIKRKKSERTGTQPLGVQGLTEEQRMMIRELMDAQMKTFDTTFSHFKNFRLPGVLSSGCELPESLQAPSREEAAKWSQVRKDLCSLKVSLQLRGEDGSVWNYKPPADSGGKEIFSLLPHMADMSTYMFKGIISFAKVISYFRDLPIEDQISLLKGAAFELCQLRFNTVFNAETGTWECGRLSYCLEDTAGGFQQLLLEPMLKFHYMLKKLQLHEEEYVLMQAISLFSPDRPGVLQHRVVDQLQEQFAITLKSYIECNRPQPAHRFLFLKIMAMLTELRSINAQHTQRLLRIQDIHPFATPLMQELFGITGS

[2] = target: T2, Indoleamine 2,3-dioxygenase 1 (Homo sapiens, UniProt P14902); experiment: Inhibition of IDO1 in IFN-gamma/LPS induced human whole blood assessed as tryptophan/kynurenine level measured after 18 hrs by RapidFire mass spectrometry; assay type: tissue-based
[3] = Metabolic stability in mouse liver microsomes assessed as parent compound remaining at 0.5 uM after 10 mins; assay type: ADME, Microsome; conditions: read-out: Stabilty
How it was run: (§1)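 Parent compound at 0.5 μM incubated 10 min with 1 mg/mL human, mouse or rat liver microsomes; fraction of parent remaining reported; average of N = 2 unless noted.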

[4] = target: Indoleamine 2,3-dioxygenase 1 (Mus musculus, UniProt P28776); experiment: Inhibition of IDO1 in recombinant IFN-gamma induced mouse M109 cells incubated for 18 hrs by fluorescence microplate reader assay; assay type: cell-based
How it was run: (§2)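 HeLa (human) or M109 (murine) cells induced with IFNγ to express IDO1, then cellular IDO1 activity measured; values are the average of N = 2 unless noted.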

[5] = Metabolic stability in human liver microsomes assessed as parent compound remaining at 0.5 uM after 10 mins; assay type: ADME, Microsome; conditions: read-out: Stabilty; how it was run: as §1
[6] = Metabolic stability in rat liver microsomes assessed as parent compound remaining at 0.5 uM after 10 mins; assay type: ADME, Microsome; conditions: read-out: Stabilty; how it was run: as §1
[7] = target: T3, PXR (NR1I2) (Homo sapiens, UniProt O75469); experiment: Transactivation of PXR (unknown origin) assessed as CYP450 induction relative to rifampicin
T3 sequence (O75469 whole entry): T1 sequence (O75469 whole entry)

[8] = target: T2, Indoleamine 2,3-dioxygenase 1; experiment: Inhibition of IDO1 in recombinant IFN-gamma induced human HeLa cells incubated for 18 hrs by fluorescence microplate reader assay; how it was run: as §2

T2 sequence (P14902 whole entry): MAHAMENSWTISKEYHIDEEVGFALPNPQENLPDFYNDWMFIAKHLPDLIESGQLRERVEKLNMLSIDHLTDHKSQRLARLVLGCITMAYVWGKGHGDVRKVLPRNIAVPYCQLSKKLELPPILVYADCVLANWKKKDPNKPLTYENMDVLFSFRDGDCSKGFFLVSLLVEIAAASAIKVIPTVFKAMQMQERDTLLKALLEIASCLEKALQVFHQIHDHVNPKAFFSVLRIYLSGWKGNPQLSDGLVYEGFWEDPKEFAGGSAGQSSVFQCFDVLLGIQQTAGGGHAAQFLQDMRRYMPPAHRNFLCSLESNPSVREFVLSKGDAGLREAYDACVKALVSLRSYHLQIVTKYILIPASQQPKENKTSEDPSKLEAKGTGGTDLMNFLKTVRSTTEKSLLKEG
Indoleamine 2,3-dioxygenase 1 (Mus musculus, UniProt P28776), sequence (P28776 whole entry): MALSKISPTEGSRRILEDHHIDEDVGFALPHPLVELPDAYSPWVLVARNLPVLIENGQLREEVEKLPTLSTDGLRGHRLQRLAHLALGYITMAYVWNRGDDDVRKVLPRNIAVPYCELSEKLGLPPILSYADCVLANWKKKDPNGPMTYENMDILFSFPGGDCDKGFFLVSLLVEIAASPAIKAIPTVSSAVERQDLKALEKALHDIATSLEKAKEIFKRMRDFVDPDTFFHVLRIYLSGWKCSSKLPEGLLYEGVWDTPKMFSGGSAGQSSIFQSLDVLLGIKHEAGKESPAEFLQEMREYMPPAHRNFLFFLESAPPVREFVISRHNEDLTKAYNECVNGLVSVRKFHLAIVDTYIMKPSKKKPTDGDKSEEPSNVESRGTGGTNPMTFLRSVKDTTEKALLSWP

SMILES: CCC(Nc1nnc(-c2ccc(OC)cc2)o1)[C@H]1CC[C@H](Oc2ccnc3ccccc23)CC1 (stereo partly drawn)
- pEC50 [1]: < 4.30
- pIC50 [2]: 6.34
- remaining at 10 min, 0.5 µM [3]: 39%
- pIC50 [4]: 6.83
- remaining at 10 min, 0.5 µM [5]: 83%
- remaining at 10 min, 0.5 µM [6]: 88%
- Emax [7]: > 50%
- pIC50 [8]: 7.89
